Reference: paper PMC4764504 (Journal of medicinal chemistry, 2015)
Several values for one entry are separate records, joined by “and”; a condition that tells them apart may be missing. Identical values can stand only once.

What was measured:
DBT glioma cells = assay: Competitive amino acid cell uptake assays; assay type: cell-based, mouse; settings: 60 s, 37 °C
Method in brief: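 Mouse DBT glioma cells were seeded at 1 × 10⁵ cells/well and grown 48 h in 10% FBS DMEM under 5% CO₂. Cells were washed twice in 37 °C buffer, then exposed for 60 s at 37 °C, pH 7.40, to the radiotracer. Buffers were Na phosphate-buffered saline or choline-substituted Na-free buffer. Controls had 10 mM sucrose; BCH was 10 mM. Cells were washed with ice-cold buffer, lysed in 0.2% SDS/0.2 M NaOH, γ-counted, and normalized to added activity and BCA protein. Values are % of control, triplicate × two plates.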

[1] = tested on: BALB/c Mice with Subcutaneous Flank DBT Tumors; assay: Whole body biodistribution in mice with subcutaneous DBT gliomas; assay type: in vivo, mouse; settings: for biodistribution, tumor uptake: subcutaneous DBT tumor
Method in brief: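 Male BALB/c mice carried subcutaneous flank DBT tumors (5 × 10⁵ cells) and were used at day 14. Under 1% isoflurane–oxygen, each received ~56 μCi (2.07 MBq) of ⁷⁶Br-labelled or 45 μCi (1.67 MBq) of ¹²³I-labelled test compound by tail vein in 0.9% saline. Mice were killed at 5 min, 30 min, 1, 3 and 24 h (n = 4 per time). Tissues were weighed and γ-counted with decay correction, giving % ID/g.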

In the case of `C[C@](N)(/C=C/[123I])C(=O)O` [[^123I]8, (S)-amino-2-methyl-4-[^123I]iodo-3-(E)-butenoic acid, reference compound], the “uptake relative to control” value (DBT glioma cells; Na BCH condition (BCH 10 mM, system L inhibitor, sodium buffer)) is reported as 39 ± 12%, the “uptake compared to sodium control” value (DBT glioma cells; choline + BCH (sodium-free, Cho-BCH)) is reported as 31 ± 12% and the “uptake compared to the sodium control” value (DBT glioma cells; choline control (sodium-free, Cho-sucrose)) is reported as 33 ± 6.6%. The “uptake relative to the control” value (DBT glioma cells; in the presence of MeAIB (10 mM, system A inhibitor), sodium buffer) was 25 ± 3.4%, the “biodistribution, blood” value ([1]; 5 min after i.v. injection) was 3.86 ± 0.50 % ID/g and the “biodistribution, blood” value ([1]; 30 min after i.v. injection) was 1.07 ± 0.16 % ID/g. The “biodistribution, blood” value ([1]; 1 h after i.v. injection) was 0.37 ± 0.05 % ID/g, the “biodistribution, blood” value ([1]; 3 h after i.v. injection) was 0.07 ± 0.02 % ID/g and the “biodistribution, blood” value ([1]; 24 h after i.v. injection) was 0.0005 ± 0.0000 % ID/g. For the same compound, the “biodistribution, bone” value ([1]; 5 min after i.v. injection) was 1.94 ± 0.28 % ID/g, the “biodistribution, bone” value ([1]; 30 min after i.v. injection) was 1.20 ± 0.21 % ID/g and the “biodistribution, bone” value ([1]; 1 h after i.v. injection) was 0.55 ± 0.39 % ID/g. The “biodistribution, bone” value ([1]; 3 h after i.v. injection) was 0.39 ± 0.35 % ID/g, the “biodistribution, bone” value ([1]; 24 h after i.v. injection) was 0.0042 ± 0.0020 % ID/g and the “biodistribution, brain” value ([1]; 5 min after i.v. injection) was 0.27 ± 0.03 % ID/g. For the same compound, the “biodistribution, brain” value ([1]; 30 min after i.v. injection) was 0.17 ± 0.04 % ID/g, the “biodistribution, brain” value ([1]; 1 h after i.v. injection) was 0.27 ± 0.35 % ID/g and the “biodistribution, brain” value ([1]; 3 h after i.v. injection) was 0.07 ± 0.00 % ID/g. For the same compound, the “biodistribution, brain” value ([1]; 24 h after i.v. injection) was 0.0010 ± 0.0003 % ID/g, the “biodistribution, fat” value ([1]; 5 min after i.v. injection) was 0.87 ± 0.26 % ID/g and the “biodistribution, fat” value ([1]; 30 min after i.v. injection) was 0.22 ± 0.09 % ID/g. The “biodistribution, fat” value ([1]; 1 h after i.v. injection) was 0.19 ± 0.07 % ID/g, the “biodistribution, fat” value ([1]; 3 h after i.v. injection) was 0.04 ± 0.01 % ID/g and the “biodistribution, heart” value ([1]; 5 min after i.v. injection) was 2.30 ± 0.02 % ID/g. For the same compound, the “biodistribution, heart” value ([1]; 30 min after i.v. injection) was 1.78 ± 0.35 % ID/g, the “biodistribution, heart” value ([1]; 1 h after i.v. injection) was 0.90 ± 0.06 % ID/g and the “biodistribution, heart” value ([1]; 3 h after i.v. injection) was 0.18 ± 0.05 % ID/g. The “biodistribution, heart” value ([1]; 24 h after i.v. injection) was 0.0005 ± 0.0005 % ID/g, the “biodistribution, kidney” value ([1]; 5 min after i.v. injection) was 31.27 ± 6.91 % ID/g and the “biodistribution, kidney” value ([1]; 30 min after i.v. injection) was 9.90 ± 3.24 % ID/g. For the same compound, the “biodistribution, kidney” value ([1]; 1 h after i.v. injection) was 2.68 ± 0.55 % ID/g, the “biodistribution, kidney” value ([1]; 3 h after i.v. injection) was 0.39 ± 0.09 % ID/g and the “biodistribution, kidney” value ([1]; 24 h after i.v. injection) was 0.0032 ± 0.0017 % ID/g. The “biodistribution, liver (all)” value ([1]; 5 min after i.v. injection) was 2.83 ± 0.25 % ID/g, the “biodistribution, liver (all)” value ([1]; 30 min after i.v. injection) was 0.91 ± 0.20 % ID/g and the “biodistribution, liver (all)” value ([1]; 1 h after i.v. injection) was 0.25 ± 0.03 % ID/g. For the same compound, the “biodistribution, liver (all)” value ([1]; 3 h after i.v. injection) was 0.07 ± 0.02 % ID/g, the “biodistribution, liver (all)” value ([1]; 24 h after i.v. injection) was 0.0006 ± 0.0002 % ID/g and the “biodistribution, lung” value ([1]; 5 min after i.v. injection) was 3.54 ± 0.31 % ID/g. For the same compound, the “biodistribution, lung” value ([1]; 30 min after i.v. injection) was 1.01 ± 0.28 % ID/g, the “biodistribution, lung” value ([1]; 1 h after i.v. injection) was 0.33 ± 0.06 % ID/g and the “biodistribution, lung” value ([1]; 3 h after i.v. injection) was 0.06 ± 0.02 % ID/g. The “biodistribution, lung” value ([1]; 24 h after i.v. injection) was 0.0007 ± 0.0006 % ID/g, the “biodistribution, muscle” value ([1]; 5 min after i.v. injection) was 1.65 ± 0.05 % ID/g and the “biodistribution, muscle” value ([1]; 30 min after i.v. injection) was 1.41 ± 0.22 % ID/g. The “biodistribution, muscle” value ([1]; 1 h after i.v. injection) was 0.68 ± 0.17 % ID/g, the “biodistribution, muscle” value ([1]; 3 h after i.v. injection) was 0.12 ± 0.06 % ID/g and the “biodistribution, muscle” value ([1]; 24 h after i.v. injection) was 0.0011 ± 0.0006 % ID/g. The “biodistribution, pancreas” value ([1]; 5 min after i.v. injection) was 29.26 ± 8.15 % ID/g, the “biodistribution, pancreas” value ([1]; 30 min after i.v. injection) was 21.03 ± 4.38 % ID/g and the “biodistribution, pancreas” value ([1]; 1 h after i.v. injection) was 5.75 ± 1.20 % ID/g. For the same compound, the “biodistribution, pancreas” value ([1]; 3 h after i.v. injection) was 0.99 ± 0.46 % ID/g, the “biodistribution, pancreas” value ([1]; 24 h after i.v. injection) was 0.0052 ± 0.0021 % ID/g and the “biodistribution, spleen” value ([1]; 5 min after i.v. injection) was 3.92 ± 0.99 % ID/g. The “biodistribution, spleen” value ([1]; 30 min after i.v. injection) was 2.23 ± 0.34 % ID/g, the “biodistribution, spleen” value ([1]; 1 h after i.v. injection) was 0.68 ± 0.12 % ID/g and the “biodistribution, spleen” value ([1]; 3 h after i.v. injection) was 0.15 ± 0.05 % ID/g. For the same compound, the “biodistribution, spleen” value ([1]; 24 h after i.v. injection) was 0.0012 ± 0.0010 % ID/g, the “biodistribution, tumor uptake” value ([1]; 5 min after i.v. injection) was 2.8 ± 0.8 % ID/g and 2.78 ± 0.83 % ID/g and the “biodistribution, tumor uptake” value ([1]; 30 min after i.v. injection) was 2.7 ± 0.6 % ID/g and 2.68 ± 0.56 % ID/g. The “biodistribution, tumor uptake” value ([1]; 1 h after i.v. injection) was 1.53 ± 0.66 % ID/g, the “biodistribution, tumor uptake” value ([1]; 3 h after i.v. injection) was 0.65 ± 0.16 % ID/g and the “biodistribution, tumor uptake” value ([1]; 24 h after i.v. injection) was 0.0012 ± 0.0007 % ID/g. For the same compound, the “biodistribution, thyroid” value ([1]; thyroid, 5 min after i.v. injection) was 2.51 ± 0.39 % ID/g, the thyroid uptake ([1]; thyroid, 5 min after injection) was 2.5 ± 0.4 % ID/organ and the “biodistribution, thyroid” value ([1]; thyroid, 30 min after i.v. injection) was 1.38 ± 0.38 % ID/g. The “biodistribution, thyroid” value ([1]; thyroid, 1 h after i.v. injection) was 0.97 ± 0.28 % ID/g, the “biodistribution, thyroid” value ([1]; thyroid, 3 h after i.v. injection) was 0.65 ± 0.29 % ID/g and the thyroid activity ([1]; thyroid, 3 h after injection) was “approximately 0.7 % ID/organ”. For the same compound, the “biodistribution, thyroid” value ([1]; thyroid, 24 h after i.v. injection) was 0.6527 ± 0.2135 % ID/g, the thyroid activity ([1]; thyroid, 24 h after injection) was “approximately 0.7 % ID/organ” and the “thyroid activity as share of the administered activity” value ([1]; thyroid, 24 h after injection) was “less than 1%”.
